Article PMC4064470 (Journal of medicinal chemistry, 2013)

Experiments:
[1] = target: T1, recombinant mouse VAP-1 (Mus musculus, UniProt O70423); test: In vitro inhibition of recombinant mouse VAP-1 activity; type: biochemical; details: control compound; mouse VAP-1 in Figure 1
T1 sequence (O70423 1-765): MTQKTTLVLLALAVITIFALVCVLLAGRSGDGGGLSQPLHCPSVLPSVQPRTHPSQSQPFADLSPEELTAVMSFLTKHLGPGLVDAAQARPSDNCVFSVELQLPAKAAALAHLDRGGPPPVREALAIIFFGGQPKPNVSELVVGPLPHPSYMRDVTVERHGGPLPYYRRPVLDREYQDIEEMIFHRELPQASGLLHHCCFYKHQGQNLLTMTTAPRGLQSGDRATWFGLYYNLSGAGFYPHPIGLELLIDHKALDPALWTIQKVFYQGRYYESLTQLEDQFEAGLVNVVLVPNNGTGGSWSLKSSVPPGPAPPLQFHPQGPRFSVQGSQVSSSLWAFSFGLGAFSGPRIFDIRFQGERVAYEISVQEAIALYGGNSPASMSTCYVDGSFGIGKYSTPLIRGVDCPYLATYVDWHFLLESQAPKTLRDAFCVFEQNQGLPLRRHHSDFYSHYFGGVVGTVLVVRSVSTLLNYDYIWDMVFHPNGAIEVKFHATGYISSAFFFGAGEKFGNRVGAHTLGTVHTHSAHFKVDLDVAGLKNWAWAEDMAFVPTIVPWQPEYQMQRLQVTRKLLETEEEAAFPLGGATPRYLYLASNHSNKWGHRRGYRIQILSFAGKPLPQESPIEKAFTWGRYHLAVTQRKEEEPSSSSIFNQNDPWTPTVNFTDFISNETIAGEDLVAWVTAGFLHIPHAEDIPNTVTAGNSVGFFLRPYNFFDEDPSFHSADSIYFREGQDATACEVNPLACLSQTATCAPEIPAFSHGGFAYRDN
Method in brief: (§1)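 Enzyme source was lysate of CHO cells stably transfected with VAP-1 (native CHO has negligible activity), dosed to give 0.6 A490/h. Test compound (1 nM–50 μM) was preincubated 30 min at 37 °C with 0.2 M potassium phosphate pH 7.6, 1 mM 2,4-dichlorophenol, 500 μM 4-aminoantipyrine and 4 U/ml HRP. Then 1 mM benzylamine (final) was added for 1 h at 37 °C and A490 read. Percent inhibition was background-corrected and IC50 fitted, from two to six experiments.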

[2] = target: T2, recombinant human VAP-1 (Homo sapiens, UniProt Q16853); test: In vitro inhibition of recombinant human VAP-1 activity; type: biochemical; details: control compound
T2 sequence (Q16853 1-763): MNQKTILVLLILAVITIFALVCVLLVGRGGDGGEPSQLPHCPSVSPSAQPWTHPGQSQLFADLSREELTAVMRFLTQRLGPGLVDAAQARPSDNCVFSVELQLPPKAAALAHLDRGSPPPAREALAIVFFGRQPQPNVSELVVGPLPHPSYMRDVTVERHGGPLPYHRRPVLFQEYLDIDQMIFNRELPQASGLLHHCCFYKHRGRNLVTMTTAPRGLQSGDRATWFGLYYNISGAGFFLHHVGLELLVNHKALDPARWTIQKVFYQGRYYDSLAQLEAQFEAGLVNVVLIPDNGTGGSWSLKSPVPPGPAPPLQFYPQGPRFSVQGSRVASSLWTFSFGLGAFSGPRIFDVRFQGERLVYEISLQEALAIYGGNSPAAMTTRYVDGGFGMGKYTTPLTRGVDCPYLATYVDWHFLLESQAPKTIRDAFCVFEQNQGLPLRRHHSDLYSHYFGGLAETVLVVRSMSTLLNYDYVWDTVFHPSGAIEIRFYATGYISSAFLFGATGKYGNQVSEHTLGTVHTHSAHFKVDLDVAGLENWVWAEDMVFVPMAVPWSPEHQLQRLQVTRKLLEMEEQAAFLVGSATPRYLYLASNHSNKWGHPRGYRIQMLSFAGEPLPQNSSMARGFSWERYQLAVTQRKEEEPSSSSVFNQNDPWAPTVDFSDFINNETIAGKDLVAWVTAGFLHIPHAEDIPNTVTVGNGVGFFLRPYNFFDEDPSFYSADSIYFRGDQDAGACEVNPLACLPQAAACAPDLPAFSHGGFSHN
Method in brief: as §1

inhibition of rodent VAP-1 (in words) [1]: inhibits
inhibition of human VAP-1 (in words) [2]: inhibits
Structure (SMILES): CN(N)[C@H](c1ccccc1)[C@@H](O)c1ccccc1.O=C(O)C(O)C(O)C(=O)O [Compound 11d, (1S,2R)-2-(1-methylhydrazino)-1,2-diphenylethanol (S,S)-tartrate salt]
